Bioassay records deposited in PubChem by several laboratories.
This is a sample that favours compounds with a hit; in the whole collection about 2.6% have one here.
UCH37 DUB inh: blocks the human deubiquitinase UCH37 | actives 0.33% (n = 330,000) | inhibition, % (concentration not given with the values) | purified proteasome/UCH37, Ub-AMC cleavage fluorescence;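 active = mean inhibition over replicate wells above about 20%, limit read from the data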;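 also: 0% = compound-free wells with enzyme and 100% = wells lacking proteasome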
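System: Proteasome-associated human UCH37 deubiquitinase; Input: 0.15 nM proteasome in added enzyme buffer; Also added: Ub-AMC substrate from 1 µM stock; Incubation: 30 min compound-proteasome preincubation then 25 min substrate reaction, room temperature; Detection: fluorescence, ex 355 nm, em 460 nm; Read-out: % inhibition of Ub-AMC cleavage fluorescence; Benchmarks: no-proteasome and no-compound wells.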
SENP8 block-1: SENP8 (human) protease inhibition; recombinant SENP8, Nedd8 substrate fluorescence; inhibition, % at 20 µM; actives 0.64% (n = 360,000); AID 602440; in the data active = inhibition mostly above about 40%, no sharp cut-off; inactive = mostly below about 27%
Target sequence (Q96LD8 whole entry, looked up): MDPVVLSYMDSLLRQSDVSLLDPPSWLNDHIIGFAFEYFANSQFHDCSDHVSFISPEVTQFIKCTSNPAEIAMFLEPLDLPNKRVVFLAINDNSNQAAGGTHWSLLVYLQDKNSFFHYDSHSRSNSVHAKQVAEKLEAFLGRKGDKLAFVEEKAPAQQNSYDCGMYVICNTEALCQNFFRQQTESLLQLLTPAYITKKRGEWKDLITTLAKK
SENP6 block: inhibitors of human SENP6 protease; Q9GZR1; Recombinant SENP6 catalytic domain, aminoluciferin luminescence; inhibition, % at 10 µM; actives 1.8% (n = 330,000);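 active = inhibition above about 50% at the single tested dose, limit read from the data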;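 also: plate controls were DMSO wells with enzyme for no effect and DMSO wells lacking enzyme for full effect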
SENP8 block-2: blocks the human protease SENP8; Q96LD8; purified SENP8, Z-RLRGG-aminoluciferin cleavage, luminescence; inhibition, % at 10 µM; actives 1.2% (n = 330,000); in the data active = inhibition above about 50%
SENP7 inh: inhibitors of human SENP7 protease; Q9BQF6; recombinant SENP7, Z-RLRGG-aminoluciferin luminescence, 40 min; inhibition, % at 5 µM; actives 1.5% (n = 330,000);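 active = inhibition above about 50% at the single test dose, limit read from the data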;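 also: plate controls were DMSO with enzyme for no effect and no enzyme buffer wells for full effect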
Target sequence (Q9BQF6 706-1050 limits assumed): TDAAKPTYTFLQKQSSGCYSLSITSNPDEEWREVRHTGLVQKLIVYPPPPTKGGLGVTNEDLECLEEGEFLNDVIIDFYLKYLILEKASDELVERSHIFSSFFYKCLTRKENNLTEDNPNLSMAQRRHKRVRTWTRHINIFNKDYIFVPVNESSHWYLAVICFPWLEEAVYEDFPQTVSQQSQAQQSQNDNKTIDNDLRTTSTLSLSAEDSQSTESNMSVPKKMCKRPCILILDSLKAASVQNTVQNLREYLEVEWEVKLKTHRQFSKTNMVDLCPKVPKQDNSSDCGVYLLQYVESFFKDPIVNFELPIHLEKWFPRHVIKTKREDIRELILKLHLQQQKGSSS
SENP1 inh: SENP1 (human) catalytic domain inhibition. Q9P0U3. recombinant SENP1 catalytic domain, CyPet-SUMO1-YPet FRET cleavage. inhibition, % at 10 µM. actives 0.21% (n = 360,000). AID 624204;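 active = inhibition at least 30% at 10 µM, raw YFP signal under a set limit, fluorescence ratio 0.5 to 1.5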;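 also: 0% = enzyme with DMSO and 100% = no enzyme wells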
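Test system: recombinant human SENP1 catalytic domain, His6-tagged / Medium: pH 8 Tris buffer with EDTA, NaCl, BME, BSA, NP40, catalase / Also added: SUMO1 FRET substrate flanked by Cypet and Ypet, 25 nM / Times: 50 min reaction at room temperature / Signal: FRET, CFP and YFP emission / Control set: no-enzyme low control and enzyme-plus-DMSO high control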
SENP8 conf: human SENP8 inhibition, confirmed | AID 488912 | inhibition, % at 12.5 µM | Recombinant SENP8, Z-RLRGG-aminoluciferin luminescence, 60 min | actives 40% (n = 6,200) | shares compounds with SENP7 inh;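 active = mean inhibition across replicates above about 50%, limit read from the data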
SENP6 conf: confirmation of human SENP6 protease inhibitors | shares compounds with SENP7 inh | recombinant SENP6, Z-RLRGG-aminoluciferin luminescence | inhibition, % at 12.5 µM | actives 58% (n = 6,200) | AID 488915
SENP7 conf: confirmation of human SENP7 protease inhibitors. shares compounds with SENP7 inh. recombinant SENP7, Z-RLRGG-aminoluciferin luminescence, 40 min. inhibition, % at 12.5 µM. actives 69% (n = 6,200). AID 488917
Casp3 select: selectivity test for SENP inhibitors: human caspase-3 inhibition; AID 488918; purified caspase-3, Z-DEVD-aminoluciferin luminescence, 60 min; shares compounds with SENP7 inh; inhibition, % at 12.5 µM; actives 60% (n = 6,200);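 active = mean inhibition above about 50%, limit read from the data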;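 also: plate controls were enzyme with DMSO for no effect and wells without caspase-3 for full effect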
Luc interf: counter-screen for SENP inhibitors: luminescence interference; Pre-incubated SENP8/Z-RLRGG-aminoluciferin, luciferase luminescence interference; inhibition, % at 12.5 µM; actives 39% (n = 6,200); AID 488919; shares compounds with SENP7 inh;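 active = mean inhibition above about 50% when retested at one dose, limit read from the data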;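 also: plate controls were DMSO wells with completed reaction for no effect and substrate without enzyme for full effect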
An asterisk follows results filed as active; i = inactive; x = no result shown.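 The calls were made as follows, unless noted: active = mean inhibition above about 50% in the one-dose retest (limit read from the data); inactive = the rest.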

SMILES	UCH37 DUB inh	SENP8 block-1	SENP6 block	SENP8 block-2	SENP7 inh	SENP1 inh	SENP8 conf	SENP6 conf	SENP7 conf	Casp3 select	Luc interf
CCCNC(=O)C(=O)NN=Cc1cccs1	9	x	x	x	x	x	x	x	x	x	x
CC(=O)N(/N=C1\Sc2ccccc2C1=O)c1ccccc1C	x	-7	87*	90*	63*	-7	15	82*	36	5	8
COc1ccc(-c2cnnc(NN=Cc3ccc(-c4ccc([N+](=O)[O-])cc4)o3)n2)cc1	9	x	x	x	x	x	x	x	x	x	x
O=C(Nc1cccnc1)c1cc(-c2ccccc2)on1	0	9	75*	48	69*	2	36	49	86*	75*	32
COc1ccc(C(=O)O/N=C(\N)c2ccccn2)cc1	x	14	97*	96*	101*	5	99*	100*	104*	99*	97*
CCC(=O)Oc1ccc(-c2cnc3ccccc3n2)cc1	-1	-26	94*	89*	94*	-1	-15	92*	101*	88*	38
CCOC(=O)c1cnc2c(C(=O)OCC)cnn2c1N	-11	-74	-32	1	4	0	x	x	x	x	x
O=C(Nc1ccc(F)cc1)Nc1cccnc1Cl	1	16	81*	77*	85*	-1	-7	78*	96*	88*	81*
Cc1ccccc1/C(N)=N/OC(=O)c1ccc(F)cc1	3	10	74*	61*	81*	4	70*	72*	93*	90*	75*
O=C(O)c1ccc(NN=Cc2cccc3nccnc23)cc1	17	x	x	x	x	x	x	x	x	x	x
CN(C)C=Nc1c(C#N)nnn1Cc1ccccc1	-1	x	x	x	x	x	x	x	x	x	x
Clc1ccc(-c2nnc(N3CCCC3)nn2)cc1	4	13	68*	2	-5	3	38	41	58*	55*	10
O=C(O)c1ccc(C=NN2CCN(Cc3cccc4ccccc34)CC2)cc1	2	x	x	x	x	x	x	x	x	x	x
O=C(c1cc(-c2cccc(Cl)c2)on1)N1CCCC1	0	6	-12	-8	2	2	x	x	x	x	x
Nc1nonc1C(=O)NN=Cc1cc2c(cc1[N+](=O)[O-])OCO2	2	x	x	x	x	x	x	x	x	x	x
Nc1ccc(-c2ncc(-c3ccccc3)o2)cc1	i	-346	73*	61*	69*	-1	74*	68*	89*	45	74*
O=C(c1cc(-c2ccc(Cl)cc2)on1)N1CCCC1	6	20	56*	33	33	0	18	13	32	22	-2
O=C(NNC(=S)Nc1ccccc1Cl)c1ccccc1Br	4	13	73*	73*	67*	2	44	41	22	13	30
CN(C)c1ccc(N=Nc2ccccc2Br)cc1	3	35	96*	93*	99*	1	87*	94*	91*	90*	57*
c1ccc(CSc2ncnc3c2cnn3-c2ccccc2)cc1	0	-5	71*	54*	72*	3	9	7	19	5	8
CCOc1cc(C=NNC(=O)c2ccc(C)nc2)ccc1OC(=O)c1ccc(F)cc1	6	x	x	x	x	x	x	x	x	x	x
CSc1ccc(C2N=C(c3ccccc3)NO2)cc1 (stereo not drawn)	6	-100	61*	45	11	1	20	7	34	11	18
CC(=NNC(=O)COc1cc(C)cc(C)c1)c1ccc(N2CCOCC2)cc1	-4	x	x	x	x	x	x	x	x	x	x
Oc1c(/C=N/c2ccccn2)sc2ccccc12	x	-58	98*	95*	95*	-60	96*	97*	102*	96*	13
NC(=S)NN=Cc1cccc(Br)c1	0	x	x	x	x	x	x	x	x	x	x
SMILES	UCH37 DUB inh	SENP8 block-1	SENP6 block	SENP8 block-2	SENP7 inh	SENP1 inh	SENP8 conf	SENP6 conf	SENP7 conf	Casp3 select	Luc interf
O=C(CN1CCCCCCC1)NN=Cc1ccc(F)c(F)c1	3	x	x	x	x	x	x	x	x	x	x
NC(=O)c1ccc(-c2noc(-c3cccc(Cl)c3)n2)cc1	2	9	6	14	58*	0	-14	-8	8	16	-2
CCc1cc(=O)[nH]c(-n2[nH]c(-c3ccccc3)cc2=O)n1	x	4	9	-3	4	-1	x	x	x	x	x
COc1ccc(-c2nc(C3CCCCC3)no2)cc1OC	5	27	1	-23	1	2	x	x	x	x	x
O=C(Nc1ccc2c(c1)OCO2)Nc1ccccc1F	1	1	94*	95*	99*	-2	96*	98*	102*	97*	68*
COc1ccc(/C=C/C(=O)NCC(=O)NN=C(CCC(=O)O)c2ccccc2)cc1	4	x	x	x	x	x	x	x	x	x	x
Cc1ccccc1NC(=O)Nc1ccccc1C(=O)NCc1ccccc1	-3	-142	10	4	4	1	x	x	x	x	x
COc1ccccc1C=NN1C(=O)C2C3C=CC(CC3)C2C1=O (stereo not drawn)	2	x	x	x	x	x	x	x	x	x	x
CCC(=O)c1cc(F)c(N2CCN(S(=O)(=O)c3ccccc3)CC2)cc1C	2	6	-1	-8	52*	1	8	12	10	4	0
CCCc1nc(-c2ccc(-c3ccc(F)cc3)cc2)no1	4	13	52*	6	57*	1	14	16	20	28	13
COc1cccc(C(=O)Nc2ccc3ccccc3c2)c1	-1	10	89*	86*	91*	-1	-22	86*	99*	73*	84*
CC(=O)Nc1ccc(-c2csc(NC(=O)C3=COCCO3)n2)cc1	0	-39	-1	-11	-3	2	x	x	x	x	x
COc1ccc(C=NNc2ccc(C(=O)O)cc2)cc1Br	7	x	x	x	x	x	x	x	x	x	x
O=[N+]([O-])c1ccc(NC2CCN(Cc3ccccc3)CC2)c([N+](=O)[O-])c1	8	28	-4	9	-5	1	x	x	x	x	x
